Reference: the RNAGym collection of RNA variant scans (doi:10.1126/science.aae0568)
Variants at the floor of the assay were thinned out.

B1: tRNA (parent)
chain: GUUCCGUUGGCGUAAUGGUAACGCGUCUCCCUCCUAAGGAGAAGACUGCGGGUUCGAGUCCCGUACGGAACG

Variants of: B1
Experiment: yeast fitness relative to wild type (ratio to wild type); higher = fitter; tRNA-Arg(CCU), competitive growth, 37 C, YPD
Method in brief: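 Genotype frequency changes were the basis for Darwinian fitness relative to wild type. The frequencies came from 100-nucleotide paired-end sequencing of gene amplicons from the start population and each end population of pooled yeast strains with tRNA-Arg(CCU) gene variants at the native locus. Competition ran in YPD at 37°C for 24 hours in six replicates, genotypes needed ≥ 100 starting reads, and estimates < 0.5 were set to 0.5.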

Row | Variant | yeast fitness
1 | GUUCCGUUGGCGUAAUGGUAACGCGUUUCCAUCCUAAGGAGAAGACUGCGGGUUCGAGUCCCGUACGGAACG | 0.758
2 | GUCCCGUUGGCGUACUGGUAACGCGUCUCCCUCCUAAGGAGAAGACUGCGGGUUCGAGUCCCGUACGGAACG | 0.695
3 | GUUCCGUUGGCGUAAUGGUAACGCAUCUCCCUCCUAAGGAGAAGACUGCGGGUACGAGUCCCGUAAGGAACG | ≤ 0.5
4 | GUUCCGUUCGCGUAAUGGUAACGCGUCUCCCUCCUAAGGAGUAGACUGCGGGUUCGAGUCCCGUACGGAACG | 0.624
5 | GUUCCGUUGGUGUAAUGGUAACGCGUCUCCCUGCUAAGGAGAAGACUGCGGGUUCGAGUCCCGUCCGGAACG | 0.694
6 | GUUCCGUUGGCGUAAUGGUAACGCGUGUCCGUCCUUUGGAGAAGACUGCGGGUUCGAGUCCCGUACGGAACG | 0.615
7 | GUUCGGUUGGGGUAAUGGUAACGCGUCUCCCUCCUAAGGGGAAGACUGCGGGUUCGAGUGCCGUACGGAACG | 0.588
8 | GUUCCGUUGGCGUAAUGGUAACGUGUCUCCUUCCUAAGGAGAAGACUGUGGGUUCGAGUCCCGUACGGACCG | 0.643
9 | GUUCCGUUGGCGUAAUGGUAACGCGUCUCCCUCCUAAGGAGAAGAGUGCGGAUUCGAGUCCCGUAUGGAACG | 0.631
10 | GUUCCAUUGGCGUAAUGGUAACGCGUCUCCCUCCUCGGGAGAAGACUGCGGAUUCGAGUCCCGUACGGAUCG | ≤ 0.5
11 | GUUCCGAUCGCGCAAUGGUAACGCGUCUCCCUCCUAAGGAGAAGACUGCGGGUUCGACUCCCGUCCGGGACG | ≤ 0.5
12 | GUUCCGUUGGCGUCAUGGUAACGCGUCUCACUCCUAAGGAGAAGACUGCGGGUUCGAGUCCCGUACGGAACG | 0.576
13 | GUUCCGUUGGCGUAAUGGUAACGCGUCUCCCGCCUAAGGAGAAGACUGCGGGUUCGAGCCACGUACGGAACG | ≤ 0.5
14 | GUUCCCUUGGCGUAAUGGUAACGCGUCUCCCUCCUAAGGAGCAGACUGUGGGUUCGAGUCCCGUACGGAACG | ≤ 0.5
15 | GCUCCGUUGGCGUAAUGGUAACGCGUCUCCGUCCUAAGGAGAAGACUGCGGGUUGGAGUCCCGUACGGAACG | 0.569
16 | GUUCCGUUGGCGUAAUGGUAAUGCGUCUCCCUCCUAAGGAGAAGACUGCGCGUUCGAGUCCCGUACGGAACG | 0.512
17 | GUUCCGUUGGCGUAAUGGUGACGCGUCUCGCUCCUAAAGAGAAGACUGCGGGUUCGAGUCCCGUACGGAACG | ≤ 0.5
18 | GUUCUGUUGGCGUAAUGGUAACGCGCCUCCCUCCUCAGGAGAAGACUGCGGGUUCGAGUCCCGAACGGAACG | ≤ 0.5
19 | GUUCCGAUGGCGUAAUGGUAACGCGUCUUCCUCCUAAGGAGAAGACUGCGGGUUCGAGUCCUGUACGGAACG | ≤ 0.5

Row | Variant | yeast fitness
20 | GGUCCGUUGGCGUAAUGAUAACGCGUCUGCGUCCUAAGGAGAAGACUGCGGGUUCGAGUCCCGUACGGAACG | ≤ 0.5
21 | GUUCCGUUGGCGUAAUGGUAACGCGUCUUCCUCCUAAGGAGAAGACUGCGGGUUUGAGUCCCGUACGGAACG | 0.636
22 | GUUCUGUUGGCGUAAUGGUAAUGCGUCUCCCUCCUAAGGAGAAGACUGCGGGUUCGUGUCCCGUACGGAACG | 0.574
23 | GUUCCAUUGGCGUAAUGGUAACGCGUCUCCCUCCUAAGGGGAAGACUGCGGGUUCGAGUCCCGUACGGAACG | 0.842
24 | GUUCCGUUGGCGCAUUGGUAACGCGUUUCCCUCCUAAGGAGAAGACUGCGGGUUCGAGUCCCGUACGGUACG | ≤ 0.5
25 | GUUCCGUUGGCGUAAUGGCAACGCGUCUCCCUCCUAAGGAGAAGACUGCGGGUUCGAGUCUCGUACGGAACG | 0.925
26 | GUUCCGUUGGCGUAAUGGUAACGCGUCUCCCUCCUUAGGAGAAGACUCGGGGUUCGAGUCCCGUACGGAACG | ≤ 0.5
27 | GAUCCCUUGGCGUAAUGGUAACGCGUCUCCCUCCUAUGGAGAAGACUGCGGGUUCGAGUCCCGUACGGAACG | ≤ 0.5
28 | GUUCCGUUGGCGUAACGGUAACGCGUCUCCGUCCUAAGGAGAAGACUGCGGGUUCGAGUCCCGUACGGAACG | 0.838
29 | GUUACGUUGACGUAAUGGUAACGCGUCUCCCUCCUAAGGAGAAGACUGCGGGUACGAGUCCCGUACGGAACG | ≤ 0.5
30 | GUUCCGUUGGCGUAAUCGUAAGGCGUCUCCCUCCUAAGGAGAAGACUGCGGGUUCGAGUCCCGUACGGAACG | 0.619
31 | GUUCCGUUGGCGUAAUGGUAACGCGUCUCUGUCCUAUGGAGAAGACUCCGGGUUCGAGUCCCGUACGGAACG | ≤ 0.5
32 | GUUCCGUUGGCGUAAUGGUAACGCGUCUGCCCCCUGAGGAGAAGACUGCGGGUUCGAGUCCCGUACGGAACG | 0.597
33 | GUUCCGUUGGCGUAAUGGUAACGCAUCUCCCUCCUAAGGAGAAGACUGCGGGAUCGAGUCCCGUACGGAACG | 0.741
34 | GUUCCGUUGGUGUAAUGGUAACGUGUCUCCCUCCUAAGGAGAAGACUGCGGGUUCGAGUCCCGUACGGAACG | 0.852
35 | GUUCCGUUGCCGUAAUGGAAACGCGUCUCCCUCCUACGGAGAAGACUGCGGGUUCGAGUCCCGUACGGAACG | 0.502
36 | GUUCCGUUGGCGUAAUGGUAACGCGUCUGCCUCCUAAGGAGAUGACUGCGGGUUCGAGUCCCGUACGGAACG | 0.594
37 | GUUCCGUUGGCGUAAUGGUAACGCGUCUCCCUCCUAAGGAGGAGGCUGCGGGUUCGAGUCCCGUACGGAACG | 0.786
38 | GUUCCGUCGGCGUAAUGGUAACGCCUCUCCCUCCUAAAGAGAAGACUGCGGGUUCGAAUUCUGUACGGAACG | ≤ 0.5
